# Cl transport mod: KCC2 (human) Cl- transport modulation; Q9H2X9; KCC2 cells, thallium flux FluoZin-2 fluorescence; B-score of Tl+ flux slope (higher = more flux/activation; lower = inhibition) at 10 µM; 190,000 tested, 2.2% active;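 active means thallium flux slope and its plate-corrected score both differing from the plate sample mean at a set confidence after two filtering rounds, in either direction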;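 further: slope of fluorescence scaled to starting intensity during 10 to 20 s after thallium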
# Target sequence (Q9H2X9 whole entry, looked up): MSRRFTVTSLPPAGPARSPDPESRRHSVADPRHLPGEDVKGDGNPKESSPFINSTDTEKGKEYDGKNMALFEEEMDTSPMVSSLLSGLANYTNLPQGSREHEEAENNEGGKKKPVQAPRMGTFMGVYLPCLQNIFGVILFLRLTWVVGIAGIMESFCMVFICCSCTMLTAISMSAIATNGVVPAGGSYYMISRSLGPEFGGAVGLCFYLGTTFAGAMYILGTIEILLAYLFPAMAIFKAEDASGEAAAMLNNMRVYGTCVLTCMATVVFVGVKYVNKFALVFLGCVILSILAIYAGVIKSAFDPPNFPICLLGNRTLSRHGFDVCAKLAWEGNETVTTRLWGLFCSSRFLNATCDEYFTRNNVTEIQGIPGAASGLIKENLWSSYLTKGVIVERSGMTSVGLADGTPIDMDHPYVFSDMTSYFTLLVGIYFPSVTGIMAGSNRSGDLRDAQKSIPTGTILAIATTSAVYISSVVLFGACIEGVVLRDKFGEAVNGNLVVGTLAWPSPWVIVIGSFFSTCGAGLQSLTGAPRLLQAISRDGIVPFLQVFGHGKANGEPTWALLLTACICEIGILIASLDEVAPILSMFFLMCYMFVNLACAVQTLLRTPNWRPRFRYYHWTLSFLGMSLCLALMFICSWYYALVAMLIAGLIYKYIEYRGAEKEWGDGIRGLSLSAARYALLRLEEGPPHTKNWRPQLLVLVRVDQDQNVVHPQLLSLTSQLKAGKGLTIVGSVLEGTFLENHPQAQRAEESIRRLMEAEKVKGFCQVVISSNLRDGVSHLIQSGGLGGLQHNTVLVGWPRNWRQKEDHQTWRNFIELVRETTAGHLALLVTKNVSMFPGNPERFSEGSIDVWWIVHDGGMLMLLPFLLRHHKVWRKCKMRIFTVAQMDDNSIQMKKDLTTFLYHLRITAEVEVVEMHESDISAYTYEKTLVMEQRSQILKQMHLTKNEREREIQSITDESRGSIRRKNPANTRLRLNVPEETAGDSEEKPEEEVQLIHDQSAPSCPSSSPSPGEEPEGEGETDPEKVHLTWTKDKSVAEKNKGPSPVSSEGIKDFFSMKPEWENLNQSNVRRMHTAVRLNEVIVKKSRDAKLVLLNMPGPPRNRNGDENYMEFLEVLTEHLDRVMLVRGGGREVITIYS
# STAT1 blocker: inhibitors of IFN-gamma induced STAT1 signaling | NIH 3T3 STAT1-luciferase reporter, luminescence | inhibition, % at 5.5 µM | 200,000 tested, 0.35% active;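 active means inhibition above a set limit, the mean inhibition across all tested compounds plus 3 SD, cut at about 34% in these data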;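 further: 0% = IFN-gamma with DMSO and 100% = IFN-gamma with 300 µM nifuroxazide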
# HSV replic up: increases HSV replication in cells | 220,000 tested, 0.005% active | HSV replication augmentation in cells, fold increase | maximum fold increase; in the data active means maximum fold increase above about 1.5; inconclusive means no clear call, values can overlap the other calls; tested in PC3 cells
# STAT1 act-1: STAT1 signaling activation; 200,000 tested, 2.6% active; NIH 3T3 STAT1-luciferase reporter, IFN-gamma, luminescence; 100% = IFN-gamma alone, no compound; activation (% of control), % at 5.5 µM; AID 932;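 active means activation above the screen-wide mean activation plus 3 SD, cut at about 130% in these data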;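 further: raw ratio to IFN-gamma control signal so 100% means no change and 0% no light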
# STAT3 inh: inhibitors of IL-6 induced STAT3 signaling; U3A cells, IL-6 STAT3-luciferase reporter, luminescence; host cell line lacks STAT1; inhibition, % at 5.5 µM; 190,000 tested, 0.89% active; AID 862;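 active means inhibition above the mean inhibition across all screened compounds plus 3 SD, cut at about 44% in these data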;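 further: 0% = DMSO only wells and 100% = 100 µM nifuroxazide control wells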
# STAT3 act-1: activators of IL-6 induced STAT3 signaling; U3A cells, IL-6 STAT3-luciferase reporter, luminescence; 100% = signal with IL-6 EC80 alone; 190,000 tested, 0.91% active; activation (% of control), % at 5.6 µM;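 active means activation above the screen-wide mean of compound activation plus 3 SD, cut at about 130% in these data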;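 further: 0% = background luminescence of wells with medium and substrate only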
#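 Test system: Human STAT1-deficient U3A cells with stable STAT3-luciferase reporter | Also added: Interleukin-6, 33 ng/mL | Timing: Compound pre-incubation 1 h before IL-6, then 6 h stimulation at 37 °C | Technique: Luciferase reporter luminescence | Read-out: Percent of IL-6-only median luminescence | Benchmarks: IL-6-only wells as 100% reference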
# STAT3 act-2: confirmation of STAT3 signaling activators; shares compounds with STAT3 act-1; U3A STAT3-luciferase reporter, IL-6 potentiation, luminescence; U3A cells lack STAT1; 100 means same as IL-6 alone; potentiation (% of control), % at 5.7 µM; 1,200 tested, 64% active;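 active means percent activation of the STAT3 luciferase reporter above a set limit taken from the earlier primary screen, cut at about 130% in these data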;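 further: 0% = background signal of medium plus substrate and 100% = median of IL-6 with DMSO wells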
# NFkB act 2: activates NF-kappaB, counter-screen to STAT3 activators; shares compounds with STAT3 act-1; human cells, NF-kappaB reporter activation; activation (% of control), % at 5.7 µM; 1,200 tested, 11% active; in the data active means activation above about 120%;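 further: reporter induced by TNF-alpha stimulation; 100% = median of stimulated DMSO wells and 0% = no signal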
# STAT1 act-2: STAT1 activation in STAT3 activator counter-screen. activation (% of control), % at 5.7 µM. AID 1318. 1,200 tested, 13% active. shares compounds with STAT3 act-1. NIH 3T3 STAT1-luciferase reporter, IFN-gamma, luminescence;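 active means activation above the solvent-only control well mean plus 3 SD, set per screening run, cut at about 120% in these data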;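 further: 100% = IFN-gamma with DMSO median signal so 100% means no change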
# Numbers without * were called inactive; i = inactive; ? = inconclusive; . = no result shown. In the library only some 5.5% were active in any assay of this set; here they are far more common.
SMILES,Cl transport mod,STAT1 blocker,HSV replic up,STAT1 act-1,STAT3 inh,STAT3 act-1,STAT3 act-2,NFkB act 2,STAT1 act-2
CC12CCC(C/C1=N/OC(=O)c1cccc([N+](=O)[O-])c1)C2(C)C (stereo unspecified),-1.2,-2,i,100,-6,111,.,.,.
CC(C)(C)n1nc2c(c1NC(=O)c1ccc(S(=O)(=O)N3CCCC3)cc1)CSC2,-2.4,9,i,92,-63,152*,145*,108,95
CC(C)CCc1noc(CN2CCN(c3ccc(Cl)cn3)CC2)n1,0.0056,4,i,95,8,96,.,.,.
CCC(C)(C(=O)NC1CCCC1)N(C(=O)c1cnccn1)c1ccccc1 (stereo unspecified),.,0,.,100,-40,137*,117,100,103
O=C(Nc1nnc(-c2ccco2)s1)C1CC1,-0.074,-28,i,125,12,92,.,.,.
CN=c1scc(-c2c[nH]c3ccccc23)n1C,0.24,8,i,92,-35,138*,137*,104,99
CN1C=CC(=C2C(=O)c3ccccc3C2=O)C=C1,0.92,-20,i,118,42,68,.,.,.
O=C(Nc1cc(-c2nc3ccccc3s2)ccc1Cl)c1ccc2c(c1)OCO2,-0.04,-5,i,105,-36,138*,137*,120,127*
O=C(Nc1ccccc1N1CCN(C(=O)c2ccccc2)CC1)c1cc2ccccc2o1,-0.51,4,i,97,-46,142*,126,101,96
O=C(O)c1cc2ccc3ccccc3c2oc1=O,-0.068,-1,i,103,-58,152*,132,99,99
S=c1[nH]nc(CSc2nc3ccccc3s2)o1,-5.5,10,i,91,-43,142*,142*,100,97
CCNc1nc(SC(C(C)=O)C(C)=O)nc(N(C)C)n1,0.29,-3,i,102,-14,113,.,.,.
CCOC(=O)c1ccc(CNCc2ccccc2)cc1,1,-25,i,123,-19,114,.,.,.
COc1ccc(CCNC(=O)COC(=O)/C=C/c2cc(OC)c(OC)c(OC)c2)cc1OC,-1.4,5,i,94,8,95,.,.,.
Cc1cc(C)c(NC(=O)COc2ccccc2C(=O)Nc2ccc3c(c2)oc2ccccc23)c(C)c1,-0.23,0,i,100,-3,103,.,.,.
CC(=O)n1c2c(c3ccccc31)OC(N)=C(C#N)C2c1cccc(Cl)c1Cl (stereo unspecified),0.035,4,i,96,-48,141*,141*,104,89
CN(C)c1ccc(P(=O)(Nc2ccc([N+](=O)[O-])cc2)N2CCOCC2)c(NC(=O)c2cccs2)c1 (stereo unspecified),0.8,-5,i,105,-54,140*,149*,101,104
O=c1c2ccccc2c(C=NC2CCN(Cc3ccccc3)CC2)c(O)n1Cc1ccc2c(c1)OCO2,0.18,-1,i,100,1,106,.,.,.
Cc1nc([N+](=O)[O-])c(Br)n1Cc1ccc(Cl)c(Cl)c1,0.13,27,i,75,-28,139*,117,107,77
Cc1ccc(NC(=O)C2OCCc3ccccc32)cc1Cl (stereo unspecified),-0.2,-8,i,108,19,88,.,.,.
CCn1c(=O)c(C(=O)NCCc2ccccc2)c(O)c2ccccc21,0.56,-1,i,101,-38,137*,134*,106,100
C/C(=N\Nc1nc2ccccc2[nH]1)c1cc2ccccc2o1,0.53,-8,i,107,-49,143*,176*,122*,134*
CNc1cc([N+](=O)[O-])ccc1N/C=C/C(=O)c1cccs1,-1,-6,i,105,-92,176*,153*,106,101
Cc1nnc(NC(=O)c2oc3c(ccc4ccccc43)c2C)s1,0.13,-8,i,107,-59,150*,146*,106,102
CC(=O)c1c(COC(=O)c2ccc(F)cc2)nc2ccccc2[n+]1[O-],-0.7,.,i,.,.,.,.,.,.
SMILES,Cl transport mod,STAT1 blocker,HSV replic up,STAT1 act-1,STAT3 inh,STAT3 act-1,STAT3 act-2,NFkB act 2,STAT1 act-2
COC(=O)CSc1nc(N2CCCCC2)c2c(c1C#N)CCCC2,-0.85,7,i,94,4,100,.,.,.
Fc1ccccc1N1CCN(Cc2nc(-c3ccc(Cl)cc3Cl)no2)CC1,.,3,i,97,0,101,.,.,.
Clc1ccccc1OCc1nc(-c2ccc(Br)o2)no1,-2,-25,i,123,-33,137*,126,110,125*
CCOc1ccc(OCc2ccc(C(=O)Nc3cccnc3)o2)cc1,0.31,-26,i,124,2,102,.,.,.
c1ccc2sc(Sc3ncnc4sccc34)nc2c1,0.35,-11,i,110,-61,151*,159*,97,102
O=C(CCc1ccc(S(=O)(=O)N2CCOCC2)cc1)OCc1nc2ccccc2s1,.,-22,i,120,-44,142*,147*,122*,136*
Cc1ccc(-n2[nH]c(C)c(C=Nc3cc(C)ccn3)c2=O)cc1,4.2*,-6,i,106,-42,138*,102,101,103
CC(C)(O)C#Cc1ccc(C(=O)NC2CCCCC2)s1,1.4,-24,i,123,-19,115,.,.,.
CNC(=S)N1CCN(c2nc3ccccc3s2)CC1,0.86,-18,i,115,23,84,.,.,.
N#Cc1cn(CC(=O)O)c2ccccc12,.,12,.,89,-41,140*,140*,102,92
COc1ccc(C(=O)C2CCCN(Cc3c[nH]c4ccccc34)C2)c(OC)c1 (stereo unspecified),0.27,10,i,90,-44,142*,141*,104,100
CCOC(=O)CNC(=O)N1CCCC(C(=O)c2cccc(Cl)c2)C1 (stereo unspecified),1.2,-1,i,101,7,99,.,.,.
Cc1cc(C(=O)COc2ccc(-c3nnco3)cc2)c(C)n1Cc1ccccc1,0.061,9,i,91,32,78,.,.,.
CCOC(=O)c1sc2nc(C)nc(SCC(=O)NC3CCS(=O)(=O)C3)c2c1C (stereo unspecified),0.35,-6,i,104,5,97,.,.,.

# Source: PubChem (several laboratories)
